From PubChem BioAssay
S100A4 MyoIIA: S100A4-myosin IIA interaction inhibition | inhibition, % at 10.7 µM | AID 652163 | hit rate 0.14% among 360,000 | S100A4/TAMRA-MyoIIA peptide fluorescence polarization;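 active = mean inhibition of at least 70% across replicates, with every replicate also reaching that level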
Target sequence (P26447 whole entry, looked up): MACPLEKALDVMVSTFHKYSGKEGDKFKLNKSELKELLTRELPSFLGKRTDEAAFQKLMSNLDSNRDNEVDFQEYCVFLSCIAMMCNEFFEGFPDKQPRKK
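Material: S100A4 monomer protein | Medium: HEPES pH 7.2 with CaCl2, KCl, NaCl, DTT, Triton | Reagent: Labelled myosin peptide probe, 5 nM | Doses: One dose per compound | Times: 5 min incubation before reading | Benchmarks: Neutral control DMSO, positive control TFP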
E-selectin induc: E-selectin induction on HUVECs; P16581; HUVEC E-selectin immunofluorescence imaging; normalized: neutral wells 0, TNF-alpha wells 100; activation, % at 7.58 µM; hit rate 0.37% among 260,000; AID 686992;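 active = mean E-selectin-positive cell signal at least 10% of the positive control, reached in at least 60% of replicates, without over 20% cell loss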
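System: HUVEC, human umbilical vein endothelial cells; quantity: 3,000 cells/well; buffer or medium: EGM-2 medium, gelatin-coated wells; dosing: single-point compound dose; detection: immunofluorescence imaging; evaluation: % PE-positive cells; benchmarks: TNF-alpha, DMSO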
SIRT5 block: sirtuin-5 (human) deacylase inhibition. inhibition, % at 15 µM. Q9NXA8. hit rate 1.1% among 330,000. Purified SirT5, succinyl-peptide AMC, trypsin-coupled fluorescence; in the data active = inhibition above about 15%
Target sequence (Q9NXA8 whole entry, looked up): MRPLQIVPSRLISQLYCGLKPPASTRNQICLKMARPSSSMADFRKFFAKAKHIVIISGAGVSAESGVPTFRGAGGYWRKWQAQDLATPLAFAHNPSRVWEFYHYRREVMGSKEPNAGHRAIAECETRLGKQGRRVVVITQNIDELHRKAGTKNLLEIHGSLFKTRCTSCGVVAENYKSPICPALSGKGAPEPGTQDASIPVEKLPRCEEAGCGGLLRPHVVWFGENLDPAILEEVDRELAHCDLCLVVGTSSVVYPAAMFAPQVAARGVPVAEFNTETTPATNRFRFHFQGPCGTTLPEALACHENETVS
FGF22 binding: binders of recombinant human FGF22 by thermal shift; activity (Tm shift, normalised), % at 9.99 µM; SYPRO orange fluorescence; percent of sucrose octasulfate shift, DMSO zero; AID 651658; hit rate 1.5% among 340,000;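 active = mean Tm shift, scaled 0 neutral to 100 positive control, at about 1.3% or above, every replicate too, limit read from the data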
miR122 inh: inhibitors of miR-122 in Huh7 cells; Huh7 miR-122 Renilla luciferase sensor, 48 h; neutral wells = 0, positive control = 100; hit rate 0.3% among 340,000; activation (reporter increase), % at 12.5 µM; AID 602342;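 active = mean replicate activation score at least 90 and every replicate individually at or above 90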;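 note: higher luciferase means less miR-122 activity so hits act as miR-122 inhibitors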
The depositor's hits bear a star; x = no result given; [ ] = remark or other dose. Compounds with a hit are over-represented: about 2.5% of the library has one in this group of screens.

SMILES	S100A4 MyoIIA	E-selectin induc	SIRT5 block	FGF22 binding	miR122 inh
O=C(Nc1ccc(Cl)cc1)Nc1cccc(C(=O)O)c1	-6	x	7	1	3
C[C@H](NC(=O)C[C@@H]1CC[C@H](NC(=O)C2CCOCC2)[C@@H](CO)O1)c1ccccc1	111*	0	4	0	x
C1CC2CN(c3nc4nonc4nc3N3CCSCC3)CCN2C1 (stereo not given)	-5	0	2	44*	x
COc1ccccc1/C=C/C=C1N=C(/C=C/c2ccc(Cl)cc2)OC/1=O	x	x	x	x	-8
COc1cccc(C#Cc2ccc([C@@H]3[C@H]4CN(C(=O)c5ccccc5)CC(=O)N4[C@H]3CO)cc2)c1	11	-1	12	-1	x
O=C(NNC(=O)c1cccs1)c1ccc([N+](=O)[O-])cc1	-3	1	0	44*	x
COc1ccc(-n2nc(C(=O)NCC(=O)NCCCN3CCCCCC3)c3ccccc3c2=O)cc1Cl	-3	2	-5	0	-3
COc1ccc(NC(=O)Nc2ccc3c(c2)C(=O)N([C@@H](C)CO)C[C@H](C)[C@H](CN(C)C(=O)NC2CCCCC2)O3)cc1	-13	0	3	0	-4[16.7 µM]
COCCNC(=O)NC(=O)CN1CCN(C(c2ccccc2)c2ccccc2)CC1	-4	2	0	43*	x
O=C(c1ccccn1)N1C[C@H]2[C@@H](c3ccccc31)[C@@H](CO)N2C(=O)Nc1ccccc1	11	1	3	0	0[16.7 µM]
CCCCC(=O)Nc1ccc(C(=O)NCCc2ccccc2)cc1	x	x	x	x	0
O=C(/C=C\c1ccccc1)Nc1ccc(NC(=O)c2ccco2)cc1	-13	0	-8	1.5*	-1
CC(C)(C)S(=O)(=O)/C(C#N)=N/Nc1ccc(C#N)cc1	-1	x	6	1	x
O=CNc1ccc2c3c(cccc13)-c1ccccc1-2	-1	1	1	45*	-16
CC[C@@]1(C(=O)OC)N[C@H](CN(C)C(=O)c2ccc(C)cc2)[C@@H]2C(=O)N(C)C(=O)[C@@H]21	-1	0	x	44*	x
CN(C)c1ccc2c(c1)[C@H]1C[C@H](CC(=O)NCC3CC3)O[C@H](CO)[C@H]1O2	15	0	4	-1	8[16.7 µM]
COc1ccc(NC(=O)Nc2ccc3c(c2)C(=O)N([C@@H](C)CO)C[C@@H](C)[C@H](CN(C)C(=O)NC2CCCCC2)O3)cc1	15	0	-1	x	-2[16.7 µM]
O=C(C[C@@H]1CC[C@H]2[C@@H](COC[C@@H](O)CN2CC2CCCCC2)O1)NCc1ccc(F)cc1	116*	0	9	0	3[16.7 µM]
COc1ccc(NC(=O)Nc2ccc3c(c2)C(=O)N([C@H](C)CO)C[C@H](C)[C@@H](CN(C)S(=O)(=O)c2ccccc2)OCCCC[C@H](C)O3)cc1	-8	x	16*	0	-5[16.7 µM]
O=C1CCC(C(=O)N2CCCCCC2)CN1Cc1cccc(C(F)(F)F)c1 (stereo not given)	0	2	18*	0	-4
CCC(=O)N1C[C@H](O)COC[C@H]2O[C@@H](CC(=O)NCC3CCCCC3)CC[C@@H]21	12	0	4	0	6[16.7 µM]
COCC(=O)N[C@@H]1CC[C@H](CC(=O)NCc2ccccc2OC)O[C@@H]1CO	1	0	16*	0	x
C[C@@H]1CN([C@H](C)CO)C(=O)Cc2cc(NC(=O)Nc3cccc4ccccc34)ccc2O[C@@H]1CN(C)C(=O)NC1CCCCC1	17	x	9	0	121*[16.7 µM]
C[C@@H]1CN([C@@H](C)CO)C(=O)c2cc(C#Cc3ccccc3F)cnc2O[C@H]1CN(C)C(=O)C1CCC1	0	0	-2	0	x
O=C(NCCN1CCN(c2ccccc2)CC1)c1ccc2c(c1)[nH]c(=S)n1c3ccccc3nc21	1	0	0	43*	x
COC(=O)C(N)Cc1ccc(O)c(O)c1 (stereo not given)	x	x	x	x	2
